Usually IC50 stands for the midpoint of a concentration-inhibition curve.

Data on 7 compounds can be found in ChEMBL document CHEMBL1955721, “Syntheses and cellular investigations of 17(3)-, 15(2)-, and 13(1)-amino acid derivatives of chlorin e(6)” (J Med Chem, 2011).

Data set [1] can be described thus: Drug uptake in human Hep2 cell golgi at 10 uM after 18 hrs by fluorescence microscopic analysis. In kind it is ADME, cell-based. The following applies: hep-2, 18 h. Summed up:
(§1)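 HEp2 cells grown 48 h on glass-bottom wells, then exposed to 10 µM compound for 18 h. Co-stained 30 min at 37 °C with LysoSensor Green 50 nM, MitoTracker Green 250 nM, ER Tracker Blue/White 100 nM or BODIPY FL C5 ceramide. Washed three times with PBS. Organelle sites scored by fluorescence overlay microscopy as major or minor.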

Data set [2] in a line: Drug uptake in human Hep2 cell lysosomes at 10 uM after 18 hrs by fluorescence microscopic analysis. Type of data set: ADME, cell-based, Lysosome. The following applies: hep-2, 18 h. In outline:
as §1

Data set [3] is described as follows: Drug uptake in human Hep2 cell endoplasmic reticulum at 10 uM after 18 hrs by fluorescence microscopic analysis. Type of data set: ADME, cell-based. Conditions: hep-2, 18 h; call rule not given here. Summed up:
as §1

Data set [4] has as its system HEp-2. Briefly: Drug uptake in human Hep2 cells at 10 uM measured up to 25 hrs by […]. In kind it is ADME, cell-based. Conditions: hep-2, 24 h, in the assay text read “24 hrs” for “25 hrs”. Summed up: (§2)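 HEp2 cells plated 7500/well and grown 48 h. Given 10 µM compound (final DMSO ≤1%, Cremophor 0.1%) for 0, 1, 2, 4, 8, 12 and 24 h. Washed with PBS and lysed in 0.25% Triton X-100. Intracellular compound read by intrinsic fluorescence (ex 355/em 650 nm) in a plate reader and normalized to cell number by CyQuant.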

A short description of data set [5]: Drug uptake in human Hep2 cell mitochondria at 10 uM after 18 hrs by fluorescence microscopic analysis. The following applies: hep-2, 18 h. In kind it is ADME. Summed up: as §1
Data set [6] relates to HEp-2. Nature of the data set: Cytotoxicity against human Hep2 cells under dark condition after 18 hrs by celltiter blue assay. In kind it is functional, cell-based. Conditions: HEp-2, 18 h. In outline:
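HEp2 cells (passages 4–15) plated 7500/well and grown 48 h. Two-fold serial dilutions from 400 to 50 µM applied for 18 h in the dark. Medium replaced, then CellTiter Blue added and incubated 4 h. Untreated cells taken as 100% viable, 0.2% saponin-treated as 0%.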

The test system of data set [7] is HEp-2. Nature of the data set: Ratio of IC50 for cytotoxicity against human Hep2 cells under dark condition to IC50 for human Hep2 cells in presence of 1 J/cm'2 light. In kind it is functional.
The test system of data set [8] is HEp-2. Briefly: Cytotoxicity against human Hep2 cells after overnight incubation followed by cells irradiated with 1 J/cm'2 light for 20 mins measured after overnight incubation by celltiter blue assay. Type of data set: functional, cell-based. The following applies: HEp-2, light or radiation study. In outline:
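HEp2 cells in 50:50 DMEM:AMEM with 5% FBS, passages 4–15, plated 7500/well and grown 48 h. Loaded overnight at 6.25–100 µM. Medium then swapped for one with 50 mM HEPES pH 7.2. Irradiated 20 min with a 100 W halogen lamp through a 610 nm long-pass filter (~1 J/cm2), IR cut by 10 mm water, plate on ice-water. Incubated overnight at 37 °C, then CellTiter Blue viability read.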
A general note: The colour change of resazurin is a common sign of viable cells or microbes.

The test system of data set [9] is HEp-2. Nature of the data set: Drug uptake in human Hep2 cells at 10 uM after 24 hrs by fluorescence microscopic analysis relative to chlorin e6. In kind it is ADME, cell-based. The following applies: hep-2, 24 h. Summed up:
as §2

SMILES strings stand for the structures.

Consider `C=Cc1c(C)c2cc3nc(c(CC(=O)O)c4[nH]c(cc5nc(cc1[nH]2)C(C)=C5CC)c(C)c4C(=O)O)[C@@H](CCC(=O)O)[C@@H]3C` [CHLORIN E6], for which the Drug uptake entry is “Not Active” in data set [1]; “Active” in data set [2]; “Active” in data set [3]; “Active” in the data set on HEp-2 [4]; “Not Active” in data set [5]. Further, the IC50 in the data set on HEp-2 [6] is over 400 µM; with HEp-2 [8], 20.8 µM. Besides, the “Ratio IC50” value with HEp-2 [7] is over 19.2.
`C=Cc1c(C)c2cc3nc(c(CC(=O)N[C@@H](CC(=O)O)C(=O)O)c4[nH]c(cc5nc(cc1[nH]2)C(C)=C5CC)c(C)c4C(=O)OC)[C@@H](CCC(=O)OC)[C@@H]3C`: the Drug uptake entry in [1] is recorded as “Not Active”; in data set [2], “Active”; in data set [3], “Active”; with HEp-2 [4] it was “Active”; in [5], “Active”. The IC50 in the data set on HEp-2 [6] was found to be 373 µM; in the data set on HEp-2 [8] it was 4 µM. Moreover, the “Ratio IC50” value in the data set on HEp-2 [7] was found to be 93.4.
`C=Cc1c(C)c2cc3nc(c(CC(=O)OC)c4[nH]c(cc5nc(cc1[nH]2)C(C)=C5CC)c(C)c4C(=O)OC)[C@@H](CCC(=O)N[C@@H](CCCCN)C(=O)OC)[C@@H]3C`: the Drug uptake entry in data set [1] is reported as “Active”; in data set [2], “Active”; in data set [3] it was “Active”; with HEp-2 [4], “Active”; in data set [5] it was “Not Active”. Further, the concentration for half-maximal inhibition (IC50) with HEp-2 [6] was over 400 µM; with HEp-2 [8], 26.2 µM. Also, the “Ratio IC50” value with HEp-2 [7] is given as over 15.3.
For `C=Cc1c(C)c2cc3nc(c(CC(=O)OC)c4[nH]c(cc5nc(cc1[nH]2)C(C)=C5CC)c(C)c4C(=O)NCCC(=O)N[C@@H](CC(=O)O)C(=O)O)[C@@H](CCC(=O)OC)[C@@H]3C`, the Drug uptake result is given as “Active” in [1]; “Active” in data set [2]; “Active” in [3]; “Active” with HEp-2 [4]; “Not Active” in [5]. Besides, the 50% inhibitory concentration (IC50) in the data set with HEp-2 [6] was found to be 384 µM; in the data set with HEp-2 [8], 0.82 µM. The “Ratio IC50” value in the data set with HEp-2 [7] came to 468.2.
On to `C=Cc1c(C)c2cc3nc(c(CC(=O)OC)c4[nH]c(cc5nc(cc1[nH]2)C(C)=C5CC)c(C)c4C(=O)NCCNC(=O)[C@@H](N)CCCCN)[C@@H](CCC(=O)OC)[C@@H]3C`, for which the Drug uptake entry is “Active” in data set [1]; “Active” in data set [2]; “Active” in [3]; “Active” with HEp-2 [4]; “Not Active” in data set [5]. Besides, the figures for the concentration for half-maximal inhibition (IC50) with HEp-2 [6] and in the data set with HEp-2 [8] were 268 µM and 1.34 µM, respectively. Besides, in the data set on HEp-2 [7], the “Ratio IC50” value was 200.3.
With `C=Cc1c(C)c2cc3nc(c(CC(=O)N[C@@H](CCCCN)C(=O)OC)c4[nH]c(cc5nc(cc1[nH]2)C(C)=C5CC)c(C)c4C(=O)OC)[C@@H](CCC(=O)OC)[C@@H]3C`, the Drug uptake result is on record as “Active” in [1], “Active” in [2], “Active” in data set [3] and “Not Active” in data set [5]. Further, the “fold change (FC)” value with HEp-2 [9] is on record as 18. In addition, the results for the 50% inhibitory concentration (IC50) in the data set with HEp-2 [6] and in the data set with HEp-2 [8] were over 400 µM and 28.8 µM, respectively. Also, in the data set with HEp-2 [7], the “Ratio IC50” value is recorded as over 13.9.
For the compound `C=Cc1c(C)c2cc3nc(c(CC(=O)OC)c4[nH]c(cc5nc(cc1[nH]2)C(C)=C5CC)c(C)c4C(=O)N[C@@H](CC(=O)O)C(=O)O)[C@@H](CCC(=O)OC)[C@@H]3C`, the Drug uptake entry (in data set [1]; in data set [2]; in data set [3]; with HEp-2 [4]; in data set [5]) was “Active” each time. In addition, the IC50 in the data set on HEp-2 [6] stood at 285 µM; in the data set with HEp-2 [8] it was 0.61 µM. In addition, the “Ratio IC50” value with HEp-2 [7] is given as 466.6.
